Measured values reported in publication PMC10203771 (Saudi Pharmaceutical Journal : SPJ, 2023).
In brackets after ≈: the same amount, converted by molar mass.

Columns and labels:
[1] = DPPH free radical scavenging assay; details: t = 16 min
Method in brief: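 Radical scavenging was read by absorbance. Percent inhibition = (Abs0 − AbsT)/Abs0 × 100, where Abs0 is the control at t = 0 and AbsT is the sample with DPPH at t = 16 min.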

Escherichia coli = test: Antibacterial assay; assay type: cell-based; details: Gram-negative
Pseudomonas aeruginosa = test: Antibacterial assay; assay type: cell-based; details: Gram-negative
Proteus vulgaris = test: Antibacterial assay; assay type: cell-based; details: Gram-negative
Bacillus subtilis = test: Antibacterial assay; assay type: cell-based; details: Gram-positive
Staphylococcus aureus = test: Antibacterial assay; assay type: cell-based; details: Gram-positive
HT-29 cells [2] = test: Cell viability; assay type: cell-based; details: Homo sapiens, HT-29, read-out: IC50 (mean ± SD; n = 3)
Method in brief: (§1)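 Cells were grown in medium with 10% FBS and penicillin/streptomycin 100 units/mL, humidified, at 37 °C and 5% CO2; HT-29 and HEKa were in RPMI-1640. About 2000 cells/well were seeded in 96-well plates. Cells were rinsed once with PBS and five times with distilled water.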

HEKa cells = test: Cell viability; assay type: cell-based; details: Homo sapiens, read-out: IC50 (mean ± SD; n = 3)
Method in brief: as §1

HepG2 cells [3] = test: Cell cycle analysis; assay type: cell-based, human; details: HepG2, 48 h
HT-29 cells [4] = test: Cell cycle analysis; assay type: cell-based, human; details: HT-29, 48 h
HepG2 cells [5] = test: Cell viability; assay type: cell-based; details: Homo sapiens, HepG2, read-out: IC50 (mean ± SD; n = 3)
Method in brief: as §1

PC-3 cells = test: Cell viability; assay type: cell-based; details: Homo sapiens, PC-3, read-out: IC50 (mean ± SD; n = 3)
Method in brief: as §1

Candida albicans = test: Antifungal assay; assay type: cell-based; details: C. albicans
Method in brief: (§2)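 Antifungal agar diffusion read as inhibition zone diameter in mm, with amphotericin B as positive control.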

C. tropicalis = test: Antifungal assay; assay type: cell-based, Candida tropicals
Method in brief: as §2

Aspergillus flavus = test: Antifungal assay; assay type: cell-based; details: A. flavus
Method in brief: as §2

Aspergillus niger = test: Antifungal assay; assay type: cell-based; details: A. niger
Method in brief: as §2

IC50 (DPPH free radical scavenging) [1]	IC50 (HT-29 cells [2])	Structure (SMILES)	Inhibition zone (Escherichia coli)	Inhibition zone (Pseudomonas aeruginosa)	Inhibition zone (Proteus vulgaris)	Inhibition zone (Bacillus subtilis)	Inhibition zone (Staphylococcus aureus)	IC50 (HEKa cells)	also measured
14.2 µg/mL (≈ 80.6 µM)		O=C1O[C@H]([C@@H](O)CO)C(O)=C1O [vitamin C]							
	1.7 ± 0.02 µg/mL (≈ 3.13 µM)	COc1cccc2c1C(=O)c1c(O)c3c(c(O)c1C2=O)C[C@@](O)(C(=O)CO)C[C@@H]3O[C@H]1C[C@H](N)[C@H](O)[C@H](C)O1 [Doxorubicin]						0.7 ± 0.04 µg/mL (≈ 1.29 µM)	cell cycle arrest phase (HepG2 cells [3]): arrested in G2 phase; cell cycle arrest phase (HT-29 cells [4]): arrested in G2 phase

More lines, now with the values behind:

Structure (SMILES)	IC50 (DPPH free radical scavenging) [1]	IC50 (HT-29 cells [2])	Inhibition zone (Escherichia coli)	Inhibition zone (Pseudomonas aeruginosa)	Inhibition zone (Proteus vulgaris)	Inhibition zone (Bacillus subtilis)	Inhibition zone (Staphylococcus aureus)	IC50 (HEKa cells)	also measured
CC1(C)S[C@@H]2[C@H](NC(=O)[C@H](N)c3ccc(O)cc3)C(=O)N2[C@H]1C(=O)O [Amoxicillin]			33 ± 2.90 mm	39 ± 2.40 mm	30 ± 4.00 mm	23 ± 6.40 mm	20 ± 1.90 mm		
CC1(C)C[C@H](O)C[C@@]2(C)OC(=O)C=C12 [Compound 3, loliolide]	55.9 µg/mL (≈ 285 µM)	8.9 ± 0.97 µg/mL (≈ 45.4 µM)	10 ± 1.40 mm	09 ± 1.20 mm	10 ± 1.50 mm	15 ± 1.70 mm	16 ± 1.90 mm	3.1 ± 0.1 µg/mL (≈ 15.8 µM)	IC50 (HepG2 cells [5]): 4.6 ± 0.51 µg/mL (≈ 23.4 µM); IC50 (PC-3 cells): 11.9 ± 1.31 µg/mL (≈ 60.6 µM)
C[C@@H]1[C@H](O)[C@@H](C)/C=C/C=C/C=C/C=C/C=C/C=C/C=C/[C@H](O[C@@H]2O[C@H](C)[C@@H](O)[C@H](N)[C@@H]2O)C[C@@H]2O[C@](O)(C[C@@H](O)C[C@@H](O)[C@H](O)CC[C@@H](O)C[C@@H](O)CC(=O)O[C@H]1C)C[C@H](O)[C@H]2C(=O)O [amphotericin B]									diameter of inhibition zone (Candida albicans): 29 ± 0.90 mm; diameter of inhibition zone (C. tropicalis): 25 ± 0.87 mm; diameter of inhibition zone (Aspergillus flavus): 33 ± 1.11 mm; diameter of inhibition zone (Aspergillus niger): 41 ± 0.70 mm
